Our source for the Activity values is ChEMBL document CHEMBL1139000, “N-Glycosyl-thiophene-2-carboxamides: effects on endothelial cell growth in the presence and absence of bFGF--a significant increase in potency using per-O-acetylated sugar analogues” (2006).

Active and inactive are the calls of the source. The calls are words filed in the database; no cut-off is given here.

Experiment [1] deals with AEC. Nature of the experiment: Antiproliferative activity against 10% FBS-induced BAEC at 500 uM after 24 hrs assessed by inhibition of [3H]thymidine uptake relative to control. It counts as functional, Bos taurus. Set-up: scale not given: the % may be the effect or the level left. The method, boiled down:
(§1)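 Bovine aortic endothelial cells seeded at 30,000 cells/well in complete medium (10% foetal bovine serum) and allowed 24 h adhesion. Compounds then added and cells cultured 20 h at 37 °C, 5% CO2. [3H]thymidine pulse for a further 4 h (24 h total exposure). Cells lysed with 0.1 N NaOH and incorporated label counted by scintillation. Values are % of control-treated cells, mean ± SEM of three separate experiments, each in triplicate.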

In experiment [2] the test system is AEC. Briefly: Antiproliferative activity against 10% FBS-induced BAEC at 500 uM after 24 hrs assessed by inhibition of [3H]thymidine uptake. Type of experiment: functional, Bos taurus. Details: scale not given: the % may be the effect or the level left. The method, boiled down:
as §1

Experiment [3] relates to AEC. Nature of the experiment: Antiproliferative activity against 10% FBS-induced BAEC at 100 uM after 24 hrs assessed by inhibition of [3H]thymidine uptake. It counts as functional, Bos taurus. Details: scale not given: the % may be the effect or the level left. The method, boiled down: as §1
Experiment [4] has as its system AEC. Briefly: Antiproliferative activity against 10% FBS-induced BAEC at 80 uM after 24 hrs assessed by inhibition of [3H]thymidine uptake. Type of experiment: functional, Bos taurus. Set-up: scale not given: the % may be the effect or the level left. The method, boiled down:
as §1

For experiment [5], the system named is AEC. Nature of the experiment: Antiproliferative activity against 10% FBS-induced BAEC at 3.3 uM after 24 hrs assessed by inhibition of [3H]thymidine uptake. It counts as functional, cell-based. To be noted: Bos taurus. The gist of the method: as §1
For experiment [6], the system named is AEC. Nature of the experiment: Antiproliferative activity against 10% FBS-induced BAEC at 16 uM after 24 hrs assessed by inhibition of [3H]thymidine uptake. Type of experiment: functional, Bos taurus. Set-up: scale not given: the % may be the effect or the level left. The method, boiled down:
as §1

Experiment [7] relates to AEC. Briefly: Antiproliferative activity against bFGF-stimulated BAEC at 80 uM after 48 hrs assessed by inhibition of [3H]thymidine uptake. Type of experiment: functional, cell-based. To be noted: Bos taurus. The method, boiled down: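 BAECs seeded at 30,000 cells/well and starved 24 h in 0.5% foetal bovine serum. Then incubated 48 h with bFGF (10 ng/mL) with or without compound. [3H]thymidine (2 µCi/mL) added for the last 4 h. Lysis in 0.1 N NaOH, scintillation counting. Triplicate values from three separate experiments; Student's t test against control and against bFGF treatment.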

Experiment [8] relates to AEC. Briefly: Antiproliferative activity against 10% FBS-induced BAEC upto 80 uM after 24 hrs assessed by inhibition of [3H]thymidine uptake. It counts as functional, cell-based. The settings on record: Bos taurus. The method, boiled down: as §1

In the case of `C#Cc1ccsc1C(=O)N[C@@H]1O[C@H](CO)[C@@H](O)[C@H](O)[C@H]1O`, in the experiment on AEC [1], the Activity amounted to 79.75%.

In the experiment on AEC [1], `Cc1ccc(C(=O)N[C@@H]2O[C@H](CO)[C@@H](O)[C@H](O)[C@H]2O)s1` had an Activity of 83%.

The compound `C#Cc1csc(C(=O)N[C@@H]2O[C@H](CO)[C@@H](O)[C@H](O)[C@H]2O)c1` gave an Activity with AEC [1] of 71%.

Regarding `O=C(N[C@@H]1O[C@H](CO)[C@@H](O)[C@H](O)[C@H]1O)c1sccc1Br`, the Activity was 25% in the experiment on AEC [2], 10% in the experiment on AEC [3] and 75.4% in the experiment on AEC [1].

Take `CCc1ccc(C(=O)N[C@@H]2O[C@H](COC(C)=O)[C@@H](OC(C)=O)[C@H](OC(C)=O)[C@H]2OC(C)=O)s1`: the figures for the Activity in the experiment with AEC [4] and in the experiment on AEC [6] were 41% and 21%, respectively. For the same compound, the result with AEC [5] was inactive. The outcome in the experiment with AEC [7] was Active.

Regarding `CCc1ccc(C(=O)N[C@@H]2O[C@H](CO)[C@@H](O)[C@H](O)[C@H]2O)s1`, in the experiment on AEC [8], the outcome was inactive. Moreover, in the experiment on AEC [1], the Activity is 80.3%.

In the experiment on AEC [1], `O=C(N[C@@H]1O[C@H](CO)[C@@H](O)[C@H](O)[C@H]1O)c1ccc(Br)s1` yielded an Activity of 65%.

Regarding `O=C(N[C@@H]1O[C@H](CO)[C@@H](O)[C@H](O)[C@H]1O)c1cccs1`, the result with AEC [1] (Bos taurus) was inactive.

As for `Cc1ccsc1C(=O)N[C@@H]1O[C@H](CO)[C@@H](O)[C@H](O)[C@H]1O`, the Activity in the experiment on AEC [1] was determined as 84%.
